# Compound activity as filed in PubChem BioAssay.
# Hits are enriched below; roughly 3.1% of the tested compounds scored in any of these assays.
# KCNK3 block = human KCNK3 channel inhibition, primary screen | O14649 | 340,000 tested, 0.84% active | CHO-KCNK3 thallium flux, FluxOR fluorescence; stronger effect = lower value | B-score at 10 µM;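 active = B-score under library mean minus 4 SD, starting fluorescence ratio at most library mean plus 5 SD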;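 note: more negative B-score means stronger inhibition of thallium flux through KCNK3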
# Target sequence (O14649 whole entry, looked up): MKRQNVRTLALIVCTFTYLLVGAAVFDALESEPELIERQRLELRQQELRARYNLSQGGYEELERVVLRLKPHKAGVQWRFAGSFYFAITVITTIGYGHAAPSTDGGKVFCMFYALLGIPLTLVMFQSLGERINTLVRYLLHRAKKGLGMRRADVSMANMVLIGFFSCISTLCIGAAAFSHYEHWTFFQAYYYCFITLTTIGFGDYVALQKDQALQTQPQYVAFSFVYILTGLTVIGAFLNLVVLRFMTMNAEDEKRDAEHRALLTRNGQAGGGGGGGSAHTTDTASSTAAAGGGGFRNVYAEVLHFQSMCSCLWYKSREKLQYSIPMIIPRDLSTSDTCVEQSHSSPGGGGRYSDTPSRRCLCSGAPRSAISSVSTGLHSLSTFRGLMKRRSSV
# KCNQ1 act = potentiators or activators of human KCNQ1 potassium channel. CHO-K1 KCNQ1, thallium flux FluxOR fluorescence; stronger effect = higher value. B-score at 10 µM. 310,000 tested, 0.35% active. AID 2648;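 active = fluorescence ratio B-score, a plate-corrected score, at least three library SD, with initial intensity B-score within 5 SD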
#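 System: Stable KCNQ1 CHO-K1 line | Incubation: 90 min dye loading and 20 min compound exposure, both at room temperature | Measure: Ratio B score | Medium: Assay buffer for compound exposure, DMSO matched across wells | Compound dosing: Single-concentration screen | Probe or stimulus: K+/Tl+ depolarizing stimulus | Measured by: Kinetic FluxOR fluorescence, 10 s baseline plus 110 s post-stimulus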
# hERG protect = shields human hERG channel from block by proarrhythmic agents; Q12809; CHO-hERG, FluxOR thallium flux, dofetilide IC70 present; activation (rescue from dofetilide block), less the hit threshold, % at 10 µM; 310,000 tested, 0.51% active; AID 1511;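 active = activation above the mean of controls blocked by dofetilide plus 5 SD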;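 note: thallium influx through hERG after potassium depolarization seen as dye fluorescence rise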
# KCNK9 inh = human KCNK9 channel inhibition; Q9NPC2; HEK293 KCNK9, FluxOR thallium flux fluorescence; stronger effect = lower value; B-score at 10 µM; 310,000 tested, 1.2% active; AID 488922;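 active = ratio B-score over 3 SD below the library mean, with starting fluorescence within 5 SD of its mean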;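 note: negative B-score means less thallium flux so channel inhibition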
# KCNQ1 inh = human KCNQ1 channel inhibition; CHO-K1 KCNQ1, FluxOR thallium flux fluorescence; stronger effect = higher value; 310,000 tested, 1.3% active; B-score at 10 µM;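 active = compounds whose thallium flux B-score, printed positive for inhibition, exceeds three library SD while starting fluorescence stays within three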;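 note: channel opened by potassium depolarization with thallium stimulus after 20 min compound exposure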
# KCNK9 inh conf = confirmation of human KCNK9 potassium channel inhibitors; inhibition, % at 10 µM; shares compounds with KCNK9 inh; 4,900 tested, 43% active; HEK293 KCNK9 cells, FluxOR thallium flux fluorescence;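 active = thallium signal inhibited by more than 5 SD of the compound-free buffer control wells, on both duplicate plates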
# Kir2-1 spec = selectivity of KCNK9 modulators against mouse Kir2.1 | shares compounds with KCNK9 inh | Kir2.1 cells, FluxOR thallium flux fluorescence | inhibition, % at 10 µM | 4,900 tested, 4% active;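 active = thallium signal drop more than 5 SD beyond the mean of the no-compound control wells, seen in both duplicate plates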;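 note: signal is fluorescence rise after thallium addition divided by baseline fluorescence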
# KCNK9 uninduced = non-induced cell nonspecific activity of KCNK9 modulators; non-induced KCNK9-HEK293, FluxOR thallium flux; shares compounds with KCNK9 inh; 4,900 tested, 40% active; inhibition, % at 10 µM;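 active = thallium signal drop beyond 5 SD of the untreated control mean, on both duplicate plates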
# A number is an active result; . = inactive; / = no result shown.
SMILES,KCNK3 block,KCNQ1 act,hERG protect,KCNK9 inh,KCNQ1 inh,KCNK9 inh conf,Kir2-1 spec,KCNK9 uninduced
COc1ccc(-c2nnc(SCc3cc(C)cc(C)c3)o2)cc1,.,.,.,.,.,.,.,.
Cc1nn(-c2ccccc2)c(Cl)c1/C=N/NC(=O)c1ccco1,.,.,.,-8.65,.,49.5%,.,27.5%
CC1CN(C(C)C)C(=S)NC1=O (stereo unspecified),.,/,/,/,/,/,/,/
CCOc1ccc2[nH]c3c(=O)n(CCC4=CCCCC4)cnc3c2c1,.,.,.,.,.,.,.,.
CCCCCCCNC(=O)C1(CC2CC(c3ccc(Cl)cc3)=NO2)CCNCC1 (stereo unspecified),.,.,.,.,.,/,/,/
COC(=O)C1CCC(=O)N1C(c1ccc(OC)cc1)c1cc(OC)c(OC)c(OC)c1 (stereo unspecified),.,/,/,/,/,/,/,/
CCNCC(=O)N1c2ccccc2CCc2ccc(NC(=O)OC(C)C)cc21,.,.,.,-12.9,.,65.5%,.,.
COc1ccc(OC)c(NC(=O)C(CCSC)NS(=O)(=O)c2cccs2)c1 (stereo unspecified),.,.,.,.,.,/,/,/
Cc1cc(C(=O)CSc2nnnn2-c2ccc(O)cc2)c(C)n1Cc1ccc2c(c1)OCO2,.,.,.,-9.75,.,28.5%,.,.
COc1ccc(OC)c(NC(=O)C2CCN(C(=O)c3cccs3)CC2)c1,.,.,.,.,.,/,/,/
CCOC(=O)c1c(C)n(C)c2cc(Br)c(OC)cc12,.,.,.,.,.,/,/,/
Cc1cccc(NC(=O)c2nc[nH]c2C(=O)N2CCN(C(=O)OC(C)(C)C)CC2)c1,.,/,/,/,/,/,/,/
O=C(C1=C(O)C(=O)N(Cc2cccnc2)C1c1ccccn1)c1cccs1 (stereo unspecified),.,.,.,.,.,/,/,/
OC(COc1ccc(Cl)cc1)CN1CCN(c2cccc(Cl)c2)CC1 (stereo unspecified),.,.,.,.,.,.,.,.
COc1ccc(NC2CCCN(C(=O)c3cn(C)c4ccccc34)C2)cc1 (stereo unspecified),.,.,.,.,.,.,.,.
COC(CN(C)C(=O)C1CCCN(S(=O)(=O)c2ccc3c(c2)oc(=O)n3C)C1)OC (stereo unspecified),.,.,.,.,.,/,/,/
CC(C)(C)C1CCc2onc(C(=O)NCc3ccc(F)cc3)c2C1 (stereo unspecified),.,.,.,.,.,.,.,.
NC(=O)CC(NC(=O)c1ccc(Br)cc1)c1ccc(N2CCC(Cc3ccccc3)CC2)c([N+](=O)[O-])c1 (stereo unspecified),.,.,.,-9.5,.,55%,.,32%
CCCCCCCCC(=O)N/N=C(\C)c1ccc(O)cc1O,.,.,.,-10,.,57%,.,42%
CC(C)(C)N(Cc1ccccc1)C(=O)CN1C(=O)c2ccccc2S1(=O)=O,.,/,/,/,/,/,/,/
O=C(Nc1cccc(Br)c1)c1ccc2c(c1)SC1=NS(=O)(=O)CCN12,.,/,/,/,/,/,/,/
CS(=O)(=O)N(Cc1cccc(CN(C(C(=O)O)c2ccccc2)S(C)(=O)=O)c1)C(C(=O)O)c1ccccc1 (stereo unspecified),.,.,.,.,.,/,/,/
COc1ccc(C(=O)/C=C(\C)NCc2ccc3c(c2)OCO3)cc1,.,.,.,.,.,.,.,.
Cc1ccc2nc(SCC(=O)NCCCN3CCCC3=O)[nH]c2c1,.,/,/,/,/,/,/,/
COc1ccc(NC(C)=O)cc1S(=O)(=O)N1CCn2cccc2C1C (stereo unspecified),.,/,/,/,/,/,/,/
SMILES,KCNK3 block,KCNQ1 act,hERG protect,KCNK9 inh,KCNQ1 inh,KCNK9 inh conf,Kir2-1 spec,KCNK9 uninduced
Cc1ccccc1OCC(=O)NC(=S)Nc1cccc2cc(O)ccc12,.,.,.,-8.9,.,52%,.,.
CC(C)(C)c1cc(-c2csc(Nc3ccccc3)[n+]2Cc2ccc(C(=O)O)cc2)cc(C(C)(C)C)c1O,.,15,.,.,.,.,.,.
COc1ccc(-c2nnc(NC(=O)c3ccc(S(=O)(=O)N4CCc5ccccc5C4)cc3)o2)cc1,.,.,.,.,.,.,.,.
Cc1ccccc1N1CCN(S(=O)(=O)C[C@]23CCC(CC2NC(=O)[C@@H](N)CCS(C)(=O)=O)C3(C)C)CC1 (stereo partly specified),.,/,/,/,/,/,/,/
O=C(O)c1cc(=S)nc[nH]1,.,/,/,/,/,/,/,/
CCOCCOC(=O)Cn1cnc2scc(-c3ccc(C)cc3)c2c1=O,.,.,.,.,.,.,.,.
O=C(O)c1ccc(N2C(=O)CC(N3C(=O)/C(=C/c4ccc(Cl)cc4)SC3=S)C2=O)cc1 (stereo unspecified),.,.,.,.,.,.,.,.
OCC[C@H]1C[C@@H](O)[C@H](O)[C@@]2(OCc3ccccc32)O1,.,/,/,/,/,/,/,/
C=CCOc1ccc(/C=C/C(=O)OCC(=O)NNC(=O)c2ccccc2F)cc1,.,/,/,/,/,/,/,/
O=C(/C(=C/c1ccc(Cl)cc1)c1nc2ccccc2[nH]1)c1cccs1,.,.,.,-11,6,48%,.,41%
FC(F)(F)c1cc(-c2ccco2)nc(NCc2ccccc2)n1,.,.,.,.,.,/,/,/
CCOC(=O)c1cc2occc2n1Cc1ccc(F)cc1,.,.,.,-8.3,.,.,.,30%
Cn1c(SCc2ccccc2Cl)nc2ccccc21,.,.,.,-8.4,.,66%,.,.
O=C(NNC(=S)Nc1ccc(Br)cc1)c1ccccc1,.,.,.,.,.,/,/,/
CCc1nc2oc3ccccc3c(=O)c2cc1C(=O)OC,.,.,.,.,.,/,/,/
COc1cccc(C(=O)NC(=S)N2c3ccccc3CC2C)c1OC (stereo unspecified),.,.,.,.,.,/,/,/
COc1ccccc1CN1CCCC(N2CCN(c3ccccc3OC)CC2)C1 (stereo unspecified),.,.,.,.,.,/,/,/
COc1cccc(NC(=O)[C@H](CC(C)C)NC(=O)N2CCn3c2nc2ccccc23)c1,.,.,.,-9.9,.,.,.,.
O=C(/C=C/c1cc(Br)ccc1F)OCC(=O)N1CCCC1,.,/,/,/,/,/,/,/
CC(C)c1ccc2c(c1)CC[C@H]1[C@](C)(CN)CCC[C@]21C,.,/,/,/,/,/,/,/
Cc1cccc(C)c1OCC(O)CN1CCN(c2ccccc2)CC1 (stereo unspecified),.,.,.,.,.,.,.,.
O=C(Nc1ccc(OC(F)F)c(Cl)c1)c1ccccn1,.,.,.,.,.,/,/,/
Cc1ccc(OCCNC(=O)c2cc(C3CC3)nc3c2cnn3C(C)C)cc1,.,/,/,/,/,/,/,/
CCCN(CCC)C(=O)CC(c1ccccc1)c1cc(Br)ccc1O (stereo unspecified),.,.,.,-13,.,36%,.,40%
